An excerpt weighted towards active compounds, which were near 3.5% of everything screened.
MrgX1 agonist = agonists of human MrgX1 receptor, primary screen, HEK293 cells, Fluo-4 calcium flux. actives 0.44% (n = 310,000). Fluo-4 calcium fluorescence, agonist mode; active compounds read high. Mas-related G-protein coupled receptor member X1 (Homo sapiens), Q96LB2. B-score at 10 µM;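 active = calcium response B-score plate-corrected fluorescence ratio at least 3 library SD, with starting fluorescence B-score inside 5 SD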
Target sequence (Q96LB2 whole entry, looked up): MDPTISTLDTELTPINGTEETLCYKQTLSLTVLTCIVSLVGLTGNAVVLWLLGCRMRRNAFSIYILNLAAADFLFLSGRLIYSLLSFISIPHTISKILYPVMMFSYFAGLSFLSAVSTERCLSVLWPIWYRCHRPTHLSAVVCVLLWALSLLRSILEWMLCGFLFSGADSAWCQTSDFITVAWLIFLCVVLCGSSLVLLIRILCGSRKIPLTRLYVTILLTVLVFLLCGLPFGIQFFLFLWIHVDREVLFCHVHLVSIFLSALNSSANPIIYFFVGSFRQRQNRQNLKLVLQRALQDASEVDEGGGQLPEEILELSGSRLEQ
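Test system: HEK293 cells stably expressing human MrgX1 receptor; amount: 15,000 cells per well; doses: compound delivered in addition one of three; times: overnight plating before 1 h dye loading; detection: Fluo-4 NW calcium-flux fluorescence, kinetic read; read-out basis: B-scored fluorescence response ratio; controls: positive and negative controls per plate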
MrgX1 PAM = positive allosteric modulators of MrgX1, primary screen, HEK293 cells, Fluo-4 calcium flux; actives 0.63% (n = 310,000); FDSS; active compounds read high; B-score at 10 µM; AID 588675, 2011;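 active = plate-corrected calcium response at least 3 library SD above typical, normal starting fluorescence, not activating the receptor alone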;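 also: compound read alongside a low EC10 to EC30 dose of BAM8-22 agonist; peak minus trough fluorescence over baseline measured at the second addition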
RGS4 act = RGS4 potentiators or activators, primary screen, cell-based, HEK293 M3R inducible RGS4, calcium flux | carbachol calcium flux Fluo4; active compounds read low | B-score at 10 µM | actives 0.92% (n = 310,000);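 active = B-score of the integrated calcium signal more than 4 SD below the library mean, with starting fluorescence not abnormally high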;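 also: negative B-score means reduced calcium response which marks RGS4 activation or potentiation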
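Material: M3R-expressing HEK293 line, RGS4 induced by doxycycline | Schedule: Overnight RGS4 induction, 30 min dye load 37 °C, 20 min compound RT | Measured by: Fluo4 fluorescence kinetic imaging of calcium | Read-out: Integrated calcium ratio converted to B score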
MrgX1 antag = antagonists of human MrgX1 receptor, primary screen, HEK293 cells, Fluo-4 calcium flux; Mas-related G-protein coupled receptor member X1 (Homo sapiens), Q96LB2; BAM8-22 antagonism; active compounds read low; B-score at 10 µM; actives 1.3% (n = 310,000);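 active = calcium-response B-score plate-corrected more than 3 library SD below zero, starting fluorescence within 5 deviations, no agonist response on first addition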;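 also: peak minus trough fluorescence over baseline after final BAM8-22 challenge near maximal dose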
RGS4 inh = RGS4 inhibitors, primary screen, cell-based, HEK293 M3R inducible RGS4, calcium flux; Regulator of G-protein signaling 4 (Homo sapiens), P49798; Fluo-4 calcium flux; active compounds read high; triggered by carbachol at its EC20; B-score at 10 µM; actives 0.45% (n = 310,000); AID 463165, 2010;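 active = B-score, a plate-corrected calcium signal, over three deviations above library mean, with baseline fluorescence within five deviations of library mean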;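 also: RGS4 expression induced by doxycycline in cells with stable M3 receptor; B-score is computed from the integrated fluorescence ratio over baseline after carbachol; higher B-score means a larger calcium signal and so more RGS4 inhibition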
Target sequence (P49798 whole entry, looked up): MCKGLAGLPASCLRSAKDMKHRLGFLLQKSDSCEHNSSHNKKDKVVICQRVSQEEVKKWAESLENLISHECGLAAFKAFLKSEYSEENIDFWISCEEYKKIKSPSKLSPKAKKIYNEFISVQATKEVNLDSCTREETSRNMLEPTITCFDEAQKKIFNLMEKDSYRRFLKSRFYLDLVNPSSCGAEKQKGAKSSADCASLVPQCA
The depositor's hits bear a star; i = inactive; . = no result given.

SMILES | MrgX1 agonist | MrgX1 PAM | RGS4 act | MrgX1 antag | RGS4 inh
COc1cc(C(=O)OCCn2c(=O)c3c(ncn3CCN(C)C)n(C)c2=O)cc(OC)c1OC | i | i | i | i | i
CCOc1ccc(N(CC)C(=O)Cc2c(C(=O)O)n(C)c3ccccc23)cc1 | i | i | i | i | i
O=C(CCN1C(=O)C2C3C=CC(C4CC34)C2C1=O)Oc1ccccc1 (configuration not stated) | i | i | i | i | i
CCNC(=S)NNC(=O)c1cc(-c2ccc(OCC)cc2)nc2ccccc12 | i | i | i | i | i
CN1CCN(C(CNC(=O)C(=O)Nc2ccc3c(c2)OCO3)c2ccc(F)cc2)CC1 (configuration not stated) | i | i | i | i | i
Cc1ccc(/C=C2\SC(N3CCCC3)=NC2=O)cc1 | i | i | i | i | i
Cc1c(C(=O)N2CCN(Cc3ccc4c(c3)OCO4)CC2)sc2ncnc(N3CCN(c4ccccc4F)CC3)c12 | i | i | i | -5.4* | i
CCOC(=O)C1CCCN(C(=O)/C(=C/c2ccco2)NC(=O)c2ccccc2)C1 (configuration not stated) | i | i | -7* | i | i
O=c1cc(-c2ccccc2)c2c(O)cc(O)cc2o1 | 29* | i | i | i | i
O=C(Nc1cccc(S(=O)(=O)N2CCOCC2)c1)c1cnn2c(C(F)F)cc(-c3ccccc3)nc12 | i | i | i | i | i
Cc1cc(OCC(=O)NC2CCCCC2)ccc1Cl | i | i | i | i | i
Cc1cc2oc(=O)cc(CN3CCCCC3)c2cc1C(C)C | 51* | i | i | i | i
O=C(C1=C[C@@H](c2ccc(Br)cc2)C[C@@H](OCc2ccc(CO)cc2)O1)N1CCOCC1 | i | i | i | i | i
O=C(N/N=C/c1c(O)ccc2ccccc12)c1ccc(Br)o1 | i | i | i | -5* | i
O=S(=O)(Cc1ccccc1)Nc1ccccc1 | i | i | i | i | i
CCCN1C2=C(C(=O)CC(C)(C)C2)C(c2ccc(F)cc2)C2=C1c1ccccc1C2=O (configuration not stated) | i | i | i | -8.7* | i
CN(C)C1=NC[C@H](Cc2ccccc2)N1CC1CCC(C(C)(C)C)CC1 (some centres not stated) | i | i | i | -6.2* | i
O=C(O)/C=C/C(=O)c1ccc2c(c1)CCc1ccccc1-2 | i | i | i | -5.2* | i
O=C(Cn1ccnc1[N+](=O)[O-])NCc1ccccc1 | i | i | -7.7* | i | i
CCN(CC)C(=O)COC(=O)C1=NN(c2cc(C)ccc2C)C(=O)CC1 | i | i | i | -5.5* | i
C=CCN1C(=O)c2cccc3c(N4CCCCC4)ccc(c23)C1=O | i | i | i | i | i
CCCCNC(=O)c1sc(=S)n2c1[nH]c(=O)c1ccccc12 | 63* | i | i | i | i
COc1ccc(/C=N\NC(=O)c2ccc(F)cc2)cc1COc1cc(F)ccc1[N+](=O)[O-] | i | i | -9.8* | i | i
CC(C)C[C@H](NC(=O)c1[nH]cnc1C(=O)Nc1ccc(CNC(=O)OC(C)(C)C)cc1)C(=O)OC(C)(C)C | i | i | -7* | i | i
C=CCNC(=O)c1ccc(C(=O)c2ccccc2)cc1 | i | i | i | i | i
SMILES | MrgX1 agonist | MrgX1 PAM | RGS4 act | MrgX1 antag | RGS4 inh
Cn1cc([N+](=O)[O-])c(C(=O)NNC(=O)c2ccc([N+](=O)[O-])cc2)n1 | i | i | i | -5.4* | i
Cc1nc2nc(-c3cccs3)cn2nc1C | i | i | -7* | i | i
COc1ccc(OCc2nnc(SCC(N)=O)n2-c2ccccc2OC)cc1 | i | i | i | i | i
CC(C)(C)OC(=O)NCCCCCNC(=O)c1[nH]cnc1C(=O)N[C@@H](Cc1ccccc1)C(=O)OCc1ccccc1 | i | i | -7.5* | i | i
CCC(=O)N1CC2(CC(c3cccc(NC(=O)COc4ccc(Cl)cc4)c3)=NO2)C[C@@H]1C(N)=O (some centres not stated) | . | . | i | . | i
COc1ccc(Cl)cc1NC(=O)c1c(-c2ccccc2)noc1C | i | i | i | i | i
COc1ccc(C/C(N)=N/O)cc1 | i | i | i | -8.3* | i
CC(C)[C@H](NC(=O)OCc1ccccc1)C(=O)OCC(=O)Nc1c(F)cccc1F | i | i | i | i | i
Cc1ccc(C)c(Cn2c(C(=O)OC(C)C)cc3c2ccn3C)c1 | i | i | -7* | i | i
OCc1ccccc1SSc1ccccc1CO | 41* | i | i | i | i
CN1C(=O)/C(=C/c2ccc(OCc3ccc(F)cc3)cc2)N(C)C1=S | i | i | i | i | i
COc1ccc(-c2noc3c2-c2nc(-c4ccc(C)cc4)sc2CC3)cc1 | i | i | i | -4.6* | i
O=C(Nc1cc(F)ccc1F)c1ccc(-n2cncn2)c([N+](=O)[O-])c1 | i | i | i | i | i
CC1CCCN(c2ccc(C(=O)NCc3ccco3)cc2[N+](=O)[O-])C1 (configuration not stated) | i | i | i | -6.4* | i
CC(=O)N(C)c1ccc(NC(=O)Nc2ccc(C)c(C)c2)cc1 | i | i | -7.4* | i | i
CCCc1nnc(NC(=O)C(=O)NCCN(CC)CC)s1 | . | . | -7.3* | . | i
CCCc1cc(=O)oc2cc(OCC(=O)NCC(O)c3ccccc3)ccc12 (configuration not stated) | i | i | i | i | i
Cc1ccc(-c2c[n+](CC(=O)OCc3ccccc3)c3n2CCC3)cc1 | i | i | i | i | i
COc1ccc(-n2nc3c(N4CCC(C(=O)N5CCC(C)CC5)CC4)nnc(C)c3c2C)cc1 | i | i | -7* | i | i
O=C(Nc1ccc(CN2CCOCC2)cc1)c1cc2ccccc2o1 | i | i | i | i | i
O=C(Nc1ccccc1N1CCN(C(=O)c2ccccc2)CC1)c1ccc(Cl)cc1 | i | i | i | i | i
O=C(CN1C(=O)C(=O)c2ccccc21)c1ccccc1 | i | i | i | i | i

Screens from PubChem.
